Screening data from PubChem BioAssay.
Calb FLC: C. albicans growth modulation with fluconazole | C. albicans CaCi-2 (fluconazole-resistant clinical isolate) + fluconazole, Alamar Blue growth, 48 h | growth inhibition, % (concentration not given with the values) | hit rate 0.57% among 300,000;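 active = growth inhibition above about 58% in most replicates, limit read from the data, passing the limit was not always enough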;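 also: all wells also contain fluconazole at 8 µg/ml as a sub-toxic cotreatment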
PHOSPHO1 block: inhibitors of human PHOSPHO1 phosphatase | recombinant PHOSPHO1, absorbance phosphatase assay | inhibition, % at 13.3 µM | hit rate 1.1% among 290,000 | Q8TCT1; in the data active = inhibition above about 60%
Target sequence (Q8TCT1 whole entry, looked up): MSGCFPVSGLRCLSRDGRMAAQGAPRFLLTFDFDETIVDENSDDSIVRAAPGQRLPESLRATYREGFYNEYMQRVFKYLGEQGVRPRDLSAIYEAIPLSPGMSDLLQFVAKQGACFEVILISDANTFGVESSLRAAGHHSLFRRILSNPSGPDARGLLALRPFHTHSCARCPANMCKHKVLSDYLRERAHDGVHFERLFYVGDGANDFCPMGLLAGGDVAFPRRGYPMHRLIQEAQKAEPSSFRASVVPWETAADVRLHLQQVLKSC
IMP-1 inh-1: blocks Pseudomonas aeruginosa IMP-1 metallo-beta-lactamase | purified IMP-1, nitrocefin hydrolysis, epi-absorbance fluorescence | inhibition, % at 5.6 µM | hit rate 0.45% among 290,000;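 active = inhibition above the mean plus 3 SD of all compounds in the same screening run, cut at about 4.5% in these data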
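Test system: recombinant IMP-1 enzyme, purified / Medium: HEPES buffer pH 7.1 with ZnSO4 and Brij 35 / Doses: single dose, 5.6 µM / Times: 25 °C, 15 min preincubation, 25 min reaction / Detection: Epi-absorbance via hydrolysed-nitrocefin quenching of white-plate fluorescence, 480/530 nm, EDTA stop / Evaluation: percent inhibition from optical density relative to buffer-blank wells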
VIM-2 inhibitor: inhibitors of Pseudomonas aeruginosa VIM-2 metallo-beta-lactamase. purified VIM-2, nitrocefin hydrolysis, epi-absorbance fluorescence. inhibition, % at 5.6 µM. hit rate 0.89% among 290,000. AID 1527;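 active = inhibition above the mean of all tested compounds plus 3 SD, cutoff set per screening run, cut at about 7.5% in these data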;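 also: red hydrolysis product quenches plate fluorescence so inhibitors raise well fluorescence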
ARFGAP1 inh: inhibits rat ARF GTPase activating protein 1; AID 651572; Q62848; hit rate 0.26% among 360,000; inhibition, % at 16.5 µM; Arfgap1-stimulated ARF1 GTP hydrolysis, GDP FP detection;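 active = inhibition above a per-plate limit, mean inhibition of low control wells plus 3 SD, cut at about 25% in these data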
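Material: rat Arfgap1 catalytic domain, aa 1-136; also added: human ARF1(Δ1-17)-GTP substrate; compound dosing: one concentration, 16.5 µM, DMSO 1.26%; incubation: GTP hydrolysis reaction 2 h at 25 °C; measured by: Tracer-displacement fluorescence polarization with EDTA stop, 620/688 nm; evaluation: % inhibition from polarization; repeats: one replicate per compound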
ASAP1 inh: inhibitors of human ASAP1 ArfGAP activity; Q9ULH1; ASAP1-stimulated ARF1 GTP hydrolysis, GDP FP detection; inhibition, % at 16.5 µM; hit rate 0.19% among 360,000; AID 624377; in the data active = inhibition above about 25%
IMP-1 inh-2: blocks IMP-1 metallo-beta-lactamase in VIM-2 selectivity screen | AID 1856 | 1,300 tested, under 10 active | purified IMP-1, nitrocefin hydrolysis, epi-absorbance fluorescence | shares compounds with VIM-2 inhibitor | inhibition, % at 5.6 µM; call rule not given here
VIM-2 FRET inh: VIM-2 FRET inhibition, artifact counter-screen; shares compounds with VIM-2 inhibitor; AID 1857; inhibition, % at 5.6 µM; purified VIM-2, CCF2 FRET substrate hydrolysis; hit rate 23% among 1,300;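 active = inhibition above the mean of all tested compounds plus 3 SD, cut at about 19% in these data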
TEM-1 counter-1: blocks E. coli TEM-1 beta-lactamase in VIM-2 selectivity screen | shares compounds with VIM-2 inhibitor | Purified TEM-1, nitrocefin hydrolysis, epi-absorbance fluorescence | inhibition, % at 5.6 µM | hit rate 3% among 1,300 | AID 1866;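 active = inhibition above that campaign's mean inhibition plus 3 SD, cut at about 0.46% in these data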
Target sequence (P62593 whole entry, looked up): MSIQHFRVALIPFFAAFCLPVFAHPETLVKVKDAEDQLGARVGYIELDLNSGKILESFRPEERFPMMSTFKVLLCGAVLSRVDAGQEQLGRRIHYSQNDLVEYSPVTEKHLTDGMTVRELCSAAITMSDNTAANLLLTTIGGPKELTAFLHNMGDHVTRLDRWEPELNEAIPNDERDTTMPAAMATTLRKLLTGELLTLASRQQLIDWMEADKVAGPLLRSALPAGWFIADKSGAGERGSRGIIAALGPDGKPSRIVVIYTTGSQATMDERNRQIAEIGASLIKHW
VIM-2 inh conf: confirmation of P. aeruginosa VIM-2 metallo-beta-lactamase inhibitors; shares compounds with VIM-2 inhibitor; purified VIM-2, nitrocefin hydrolysis, epi-absorbance; inhibition, % at 5.6 µM; hit rate 96% among 1,300; AID 2187;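 active = inhibition of the VIM-2 beta-lactamase enzyme above about 11% from the earlier first-round screen, limit read from the data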
VIM-2 inh confirm: VIM-2 inhibition, confirmation assay | purified VIM-2 enzyme, nitrocefin absorbance | inhibition, % at 5.6 µM | hit rate 73% among 200 | shares compounds with IMP-1 inh-1; in the data active = inhibition above about 8%
TEM-1 counter-2: blocks E. coli TEM-1 beta-lactamase, VIM-2 IMP-1 counter-screen | shares compounds with IMP-1 inh-1 | nitrocefin absorbance inhibition | inhibition, % at 5.6 µM | hit rate 50% among 200; in the data active = inhibition above about 0.66%
IMP-1 inh conf: confirmation of P. aeruginosa IMP-1 metallo-beta-lactamase inhibitors | shares compounds with IMP-1 inh-1 | purified IMP-1 enzyme, absorbance substrate hydrolysis | inhibition, % at 5.6 µM | hit rate 60% among 200; in the data active = inhibition above about 4.9%
ASAP1 GAP conf: confirmation of human ASAP1 inhibitors; shares compounds with ASAP1 inh; ASAP1-stimulated Arf1 GTPase, GDP fluorescence polarization; inhibition, % at 16.5 µM; hit rate 37% among 620;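 active = mean inhibition over triplicates exceeds the hit threshold derived for the earlier primary screening run, cut at about 25% in these data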
ARFGAP1 inh conf: confirmation of rat ARFGAP1 inhibitors; inhibition, % at 16.5 µM; ARFGAP1-stimulated ARF1 GTP hydrolysis, GDP tracer FP; hit rate 30% among 890; shares compounds with ARFGAP1 inh;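 active = average inhibition over triplicates above the hit cutoff set in the earlier primary screen, cut at about 25% in these data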
Large screens that a line does not name were inactive (follow-up assays come after a bar, where shown). Most compounds without a hit are left out; they make up all but 2.6% or so of the library.

CCOC(=O)C1(C)CCCN(C(=O)c2cc(C)oc2C)C1 (configuration not stated)	none (no result: Calb FLC, PHOSPHO1 block, IMP-1 inh-1, VIM-2 inhibitor)
NC(=S)NN=C1c2cc(OCCN3CCOCC3)ccc2-c2ccc(OCCN3CCOCC3)cc21	VIM-2 inhibitor 59, ASAP1 inh 25 | IMP-1 inh-2 inactive | VIM-2 FRET inh inactive | TEM-1 counter-1 inactive | VIM-2 inh conf 71 | ASAP1 GAP conf inactive
CC(C)(C)NC(=O)c1cccc2c1C(=O)c1ccccc1-2	none
CCN(CC)C(=O)C1c2ccccc2Oc2ccccc21	IMP-1 inh-1 17, VIM-2 inhibitor 18 | VIM-2 inh confirm inactive | TEM-1 counter-2 1.6 | IMP-1 inh conf inactive
CN1CCN(c2ccc(NC(=O)c3ccc(-c4cccc([N+](=O)[O-])c4)o3)cc2)CC1	VIM-2 inhibitor 42, ASAP1 inh 31 | IMP-1 inh-2 inactive | VIM-2 FRET inh inactive | TEM-1 counter-1 inactive | VIM-2 inh conf 64 | ASAP1 GAP conf 106
O=C(N[C@H](C(=O)N1CCC[C@H]1C(=O)NC1CCCC1)c1ccccc1)C1CCCC1	none (no result: Calb FLC, PHOSPHO1 block, IMP-1 inh-1, VIM-2 inhibitor)
Cc1nc2sc(C(c3ccco3)N3CCN(c4ccc(F)cc4)CC3)c(O)n2n1 (configuration not stated)	none
CCCN(CCC)CCCNC(=O)c1cc2c(-c3ccc(OC)c(OC)c3)nn(C)c2s1	VIM-2 inhibitor 12, ARFGAP1 inh 47 | IMP-1 inh-2 inactive | VIM-2 FRET inh inactive | TEM-1 counter-1 inactive | VIM-2 inh conf 24 | ARFGAP1 inh conf 85
CN1CCCCC(NC(=O)CSc2ccccc2)C1=O (configuration not stated)	none (no result: Calb FLC, PHOSPHO1 block, IMP-1 inh-1, VIM-2 inhibitor)
CCn1c2ccccc2c2nnc(SCCN3CCCCC3)nc21	VIM-2 inhibitor 19 | IMP-1 inh-2 inactive | VIM-2 FRET inh inactive | TEM-1 counter-1 inactive | VIM-2 inh conf 22
COC(=O)C1=C(C)N(Cc2ccccc2)C(=S)NC1c1ccc(Cl)cc1 (configuration not stated)	none (no result: Calb FLC, PHOSPHO1 block, IMP-1 inh-1, VIM-2 inhibitor)
CC(C)C(NC(=O)c1ccc2c(c1)OCO2)C(=O)N/N=C/c1cccs1 (configuration not stated)	none
COc1ccc(-c2nn(C)c3sc(C(=O)NCCN(C)C)cc23)cc1OC	VIM-2 inhibitor 17, ARFGAP1 inh 33, ASAP1 inh 26 | IMP-1 inh-2 inactive | VIM-2 FRET inh inactive | TEM-1 counter-1 inactive | VIM-2 inh conf 30 | ASAP1 GAP conf 54 | ARFGAP1 inh conf 54
Cc1cc(C)c2nc(C)cc(N/N=C/c3ccc(O)cc3)c2c1	VIM-2 inhibitor 13, ARFGAP1 inh 26 (no result: PHOSPHO1 block) | IMP-1 inh-2 inactive | VIM-2 FRET inh inactive | TEM-1 counter-1 inactive | VIM-2 inh conf 19 | ARFGAP1 inh conf 40
COCCn1c(SCC(=O)Nc2nnc(C)s2)nnc1-c1c[nH]c2ccccc12	none (no result: ARFGAP1 inh, ASAP1 inh)
O=C(CN1CCOCC1)Nc1c(C(=O)C2CC2)oc2ccccc12	none
